Experimental findings from ChEMBL document CHEMBL4513216, “Probing the Open Global Health Chemical Diversity Library for Multistage-Active Starting Points for Next-Generation Antimalarials” (ACS Infect Dis, 2020) are described below.

This series is described as follows: Toxicity liver stage against HepG2, at 10uM. Also noted: test concentration 10 uM, cell line HepG2-A16-CD81EGFP. In kind it is cell-based. To be noted: human, HepG2-A16-CD81EGFP cells; read-out: INHIBITION
A digest of the protocol: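 Uninfected HepG2-A16-CD81EGFP cells, 3 × 10^3 per well, 1536-well, plated on prespotted compound at 10 μM final, parasite-free screening media added to match infected plates; puromycin 10 μM positive, DMSO 0.5% negative; run in parallel with 48 h PbLuc assay at 37 °C, 5% CO2; viability by CellTiter-Glo luminescence, normalized to controls.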
In the case of `CC(C)(C)c1cc(C[C@H]2CNCC[C@H]2CC(=O)NC2CCCCC2)no1`, the cytotoxicity at 10 µM was found to be 2.82%.

With `Cc1ccc(CN2C[C@H]3CN(Cc4ccccc4Cl)CCN3C2=O)cc1`, the cytotoxicity at 10 µM is -10.3%.

As for `O=C(C1CCOCC1)N1CCN2C(=O)N(Cc3ccc(F)cc3)C[C@H]2C1`, the cytotoxicity at 10 µM was -1.34%.

Take `Cc1ccc(-c2cn3c(n2)CO[C@@H](CNCc2nccs2)C3)cc1`: the cytotoxicity at 10 µM was -7.31%.

Turning to `COc1ccc2c(ccn2CCC(=O)Nc2n[nH]c(C(C)C)n2)c1`, the cytotoxicity at 10 µM amounted to 3.3%.

In the case of `O=C(Nc1nc2c(s1)CCC2)NC1CCCC1`, the cytotoxicity at 10 µM was -8.6%.

With `O=S(=O)(NCCC(O)c1cccs1)c1ccccc1Cl` (stereo unspecified), the cytotoxicity at 10 µM was found to be 1.87%.

Turning to `CC(=O)N1CCN(C(=O)Nc2ccccc2)CC2(CC(=O)N(C)C2)C1` (stereo unspecified), the cytotoxicity at 10 µM was -8.93%.

As for `Cc1ccc(S(=O)(=O)N2C[C@@H]3CCN[C@@H]3C2)cc1`, the cytotoxicity at 10 µM was determined as 2.94%.

As for `CC(C)CNC(=O)c1nc2c(s1)CCN(C(=O)c1cccnc1)CC2`, the cytotoxicity at 10 µM was 7.1%.

For `Cc1cnc(N2CC[C@@H]3CN(CCC(C)C)S(=O)(=O)[C@@H]3CC2)nc1`, the cytotoxicity at 10 µM is -3.1%.

Turning to `Cn1nc(C#N)c2c1CN(C(=O)c1ccsc1)CCC2`, the cytotoxicity at 10 µM is -126%.

Consider `CC(C)n1[nH]c(=O)c2c1NC(=O)CC2c1cccc(O)c1` (stereo unspecified), for which the cytotoxicity at 10 µM came out at 10.6%.

On to `O=C(Nc1nc2c(s1)CN(S(=O)(=O)C1CC1)CC2)c1c(F)cccc1F`, for which the cytotoxicity at 10 µM was -14.1%.

In the case of `O=C(c1nc(-c2ccc3cc[nH]c3c2)no1)N1CCCC1`, the cytotoxicity at 10 µM is -3.29%.

For the compound `COCC1COCCC12CCN(C(=O)CCOc1ccccc1)CC2` (stereo unspecified), the cytotoxicity at 10 µM was -18.7%.

As for `Cc1ccc(CNc2cc3[nH]c(O)nc3cc2C)cc1`, the cytotoxicity at 10 µM was determined as 22.2%.

As for `Cn1nc(C(=O)NCc2ccccn2)c2c1CCS(=O)(=O)C2`, the cytotoxicity at 10 µM was determined as 7.21%.

In the case of `Cc1cc(C)nc(N(C)CCn2ccnc2C)n1`, the cytotoxicity at 10 µM was -5.42%.

As to `CC1CCc2nn(CCNC(=O)Cc3cccs3)c(=O)cc2C1` (stereo unspecified), the cytotoxicity at 10 µM stood at 6.83%.

As to `CC(C)(CNC(=O)C(C)(C)Oc1ccc2c(c1)CCCC2=O)C(N)=O`, the cytotoxicity at 10 µM was -2.25%.

On to `O=C(Nc1cccnc1)Nc1ccn(CC(F)F)n1`, for which the cytotoxicity at 10 µM was -4.63%.

Take `OCCN1CCCCC1C1OCCO1` (stereo unspecified): the cytotoxicity at 10 µM came to 6.66%.

Regarding `Cc1cccc(C(=O)N(C)CC(=O)N2CCCC2)c1C`, the cytotoxicity at 10 µM is -0.291%.

For the compound `CNC(=O)C1Cc2ccccc2CN1C(=O)CC(C)C` (stereo unspecified), the cytotoxicity at 10 µM was -150%.

In the case of `COc1ccccc1C(C)(C)NC(=O)c1ccc(F)c(NC(C)=O)c1`, the cytotoxicity at 10 µM was -142%.

Regarding `NC(=O)CN(Cc1ncc(-c2ccc(Cl)cc2)o1)C1CCCC1`, the cytotoxicity at 10 µM is -1.99%.

Turning to `Cc1noc(C2CCN(Cn3cc(Br)cn3)CC2)n1`, the cytotoxicity at 10 µM amounted to 0.277%.

For `CC(C)(CNC(=O)Nc1cccc(-c2nccs2)c1)C(N)=O`, the cytotoxicity at 10 µM is -10%.

`CC(Nc1cccc2c1OCCO2)C(=O)NC(N)=O` (stereo unspecified): the cytotoxicity at 10 µM was 2.76%.

As for `CCNC(=O)NC(=O)CNC(C)(CC)c1nc(C)cs1` (stereo unspecified), the cytotoxicity at 10 µM came to 6.99%.

As to `CCN(CC(F)(F)F)C(=O)C1CCCN(Cc2ccno2)C1` (stereo unspecified), the cytotoxicity at 10 µM was -2.33%.

Regarding `CC(C)OCCC(=O)Nc1cccc(N2CCN(CC3CC3)CC2)c1`, the cytotoxicity at 10 µM is -1.11%.

Consider `Cn1nc2c(cc1=O)CN(CC(=O)Nc1cc(C(C)(C)C)no1)CC2`, for which the cytotoxicity at 10 µM was -4.1%.

For `Cc1cccc(OCC(O)CNCc2c(C)nn(C)c2N(C)C)c1` (stereo unspecified), the cytotoxicity at 10 µM was -2.45%.

For `COc1ccc(C2CCCN2S(=O)(=O)N(C)C)cc1` (stereo unspecified), the cytotoxicity at 10 µM stood at 5.08%.

Turning to `Cc1cccc(C(=O)Nc2cccc3c2CCCC3)n1`, the cytotoxicity at 10 µM was -2.35%.

On to `O=S(=O)(CCCS(=O)(=O)c1ccc2c(c1)OCCCO2)c1ccccc1`, for which the cytotoxicity at 10 µM was -2.76%.

In the case of `O=S1(=O)CCC(N2CCN(c3cc(C(F)(F)F)ccn3)CC2)C1` (stereo unspecified), the cytotoxicity at 10 µM is -3.97%.

In the case of `COc1cccc(CN(C(=O)Nc2nncs2)C2CCC(O)CC2)c1` (stereo unspecified), the cytotoxicity at 10 µM was -0.67%.

Turning to `O=C(c1[nH]nc(C2CC2)c1Cl)N1CCCC1`, the cytotoxicity at 10 µM is -3.78%.

As for `CCCn1ccnc1SCCNS(=O)(=O)c1ccccc1`, the cytotoxicity at 10 µM was -12.8%.

On to `Cc1cnn(CC(C)NCC(=O)NCCc2cccs2)c1` (stereo unspecified), for which the cytotoxicity at 10 µM was 6.41%.

In the case of `CC(O)CN1CCC(CN(C)Cc2ccc(C(N)=O)cc2)CC1` (stereo unspecified), the cytotoxicity at 10 µM was -1.66%.

Consider `CC(CNC(=O)NCc1ccsc1)CC1(C)OCCO1` (stereo unspecified), for which the cytotoxicity at 10 µM was 1.24%.

In the case of `Cc1nn(C)c(C)c1C1CCCN1c1ncnc2[nH]ccc12` (stereo unspecified), the cytotoxicity at 10 µM is 3.45%.

As to `CCCc1cc(NC(=O)c2cccc(N3CCCNC3=O)c2)n[nH]1`, the cytotoxicity at 10 µM is 3.14%.

In the case of `COc1c(CNC2(c3ccc(Cl)cc3)CCC2)c(C)nn1C`, the cytotoxicity at 10 µM came out at 4.22%.

With `CC(C)C1CN(C(=O)Nc2cnn(CC(F)F)c2)CCS1` (stereo unspecified), the cytotoxicity at 10 µM worked out at 12.6%.

With `CC(C)(CC(=O)N(CC(N)=O)C1CCCC1)c1ccccc1`, the cytotoxicity at 10 µM is -4.95%.

As for `Cc1ccc(S(=O)(=O)N2CSCC2C(=O)N(C)C2CC2)cc1Cl` (stereo unspecified), the cytotoxicity at 10 µM was -9.42%.

For the compound `CC(C)c1n[nH]c(C2CN(C(=O)CCCn3cccn3)CCO2)n1` (stereo unspecified), the cytotoxicity at 10 µM was -7.85%.

As to `CN(CCc1cn[nH]c1)C(=O)C1CC(=O)N(Cc2ccccn2)C1` (stereo unspecified), the cytotoxicity at 10 µM was -6.47%.

`NC(=O)CN1CCC(C(=O)NCc2ccc3c(c2)OCCCO3)CC1`: the cytotoxicity at 10 µM was -6.42%.

As to `O=c1n(CC2COCCO2)nc(CC2CCNCC2)n1-c1ccccc1` (stereo unspecified), the cytotoxicity at 10 µM was -3.41%.

For the compound `Cc1nn(CC(=O)NCCc2ccncc2)c(=O)n1Cc1ccccc1`, the cytotoxicity at 10 µM turned out to be 18.5%.

As to `COCCOCC(=O)N1CCCC(c2ncc[nH]2)C1` (stereo unspecified), the cytotoxicity at 10 µM was -4.59%.

Take `CCCc1nnc(NC2CCN(C3CCCC3)CC2)o1`: the cytotoxicity at 10 µM is -2.66%.

Consider `COc1ccc(NC(=O)CCC2CCCN(S(=O)(=O)C3CC3)C2)c(C)c1` (stereo unspecified), for which the cytotoxicity at 10 µM was -3.41%.

For `CC(=O)c1ccc(NC(=O)NC(C(=O)N(C)C)C(C)C)cc1` (stereo unspecified), the cytotoxicity at 10 µM was -5.55%.

For the compound `NS(=O)(=O)c1ccc(F)c(C(=O)NCCSC2CCCCC2)c1`, the cytotoxicity at 10 µM was found to be 4.69%.

Regarding `Nc1nnc(CCCNc2ncnc3c2CCN(C(=O)C2CC2)C3)s1`, the cytotoxicity at 10 µM is -3.94%.

As to `Cc1cc(C)nc(N2CCC(c3nnc(CN(C)C)n3C3CC3)CC2)n1`, the cytotoxicity at 10 µM was -0.578%.

As for `CCCNc1ncc(CN2CCOC(Cc3cccc(F)c3)C2)cn1` (stereo unspecified), the cytotoxicity at 10 µM was -8.65%.

In the case of `COc1cccc2c1OCC(C(=O)N1CCN(C3CCCC3)C(=O)C1)C2` (stereo unspecified), the cytotoxicity at 10 µM is -4.9%.

As for `CCn1ncc2[nH]c(-c3ccc(OC)c(COC)c3)nc21`, the cytotoxicity at 10 µM was 6.34%.

On to `O=C(CCc1nc(Cl)n[nH]1)N1C[C@@H](CN2CCCCCC2)[C@@H](CO)C1`, for which the cytotoxicity at 10 µM amounted to 0.152%.

Turning to `Cc1cc(NCc2ccc(CO)cc2)n2nc(C)cc2n1`, the cytotoxicity at 10 µM is -7.38%.

Take `Cc1ccc(C(=O)N2CC[C@H](N3CCOCC3)[C@H](CCCO)C2)cc1O`: the cytotoxicity at 10 µM was -154%.

As for `CN(C)C(=O)N1CCn2nc(CNC(=O)CCc3ccccn3)cc2C1`, the cytotoxicity at 10 µM is -3.32%.

`CC(=O)N1CCc2c(nc(-c3ccccn3)nc2N(C)CC(O)CO)C1` (stereo unspecified): the cytotoxicity at 10 µM is -12.2%.

Take `Cc1cc(N(C)Cc2cc(C)on2)n2nc(C)c(C)c2n1`: the cytotoxicity at 10 µM came to 19.2%.

As to `Cc1cc(C)n(NC(=O)c2ccccc2C)c(=O)c1`, the cytotoxicity at 10 µM is -5.05%.

With `CCc1nc2n(n1)CC(NCc1cc(OC)c3c(c1)OCCO3)CC2` (stereo unspecified), the cytotoxicity at 10 µM is -4.93%.

As to `Cn1cnnc1C1CCCN(C(=O)NCCCn2cccn2)C1` (stereo unspecified), the cytotoxicity at 10 µM is -5.42%.

For `CCN1CCOC(CNCc2ccccc2OCc2cccnc2)C1` (stereo unspecified), the cytotoxicity at 10 µM is -13.1%.

On to `O=C(CCN1CCCC1=O)Nc1cnn(-c2ccccc2Cl)c1`, for which the cytotoxicity at 10 µM worked out at 5.65%.

Take `Cc1nnc(CN(Cc2ccc3c(c2)OCO3)C2CCC(C)CC2)o1` (stereo unspecified): the cytotoxicity at 10 µM is -1.89%.

With `OC(CN1CCN(Cc2nc(C3CC3)no2)CC1)c1ccccc1` (stereo unspecified), the cytotoxicity at 10 µM was -10.9%.

As for `CCOc1ncccc1C(=O)N1CCC(Nc2ccc(C)nn2)CC1`, the cytotoxicity at 10 µM was -20.6%.

Turning to `Cc1cccc(OCCN2CCCC(c3cc(C(N)=O)[nH]n3)C2)c1` (stereo unspecified), the cytotoxicity at 10 µM was -11.9%.

Take `O=C(NCc1ccc(-n2cncn2)nc1)c1ccc2c(c1)CCC2`: the cytotoxicity at 10 µM is -16.5%.

Take `Cc1nc(C)n(CC2CCCCN2Cc2cscn2)n1` (stereo unspecified): the cytotoxicity at 10 µM is -5.26%.

Regarding `Cc1nc(C)n(CC2CCCN2Cc2cnc(C)s2)n1` (stereo unspecified), the cytotoxicity at 10 µM was determined as 0.0757%.

In the case of `CC(=O)Nc1nc(C(=O)NC(C)c2ccc(F)cc2)cs1` (stereo unspecified), the cytotoxicity at 10 µM was -0.168%.

Turning to `CN1CC(=O)N(c2cccnc2)CC12CCN(C(=O)c1cccn1C)C2` (stereo unspecified), the cytotoxicity at 10 µM was 1.14%.

Turning to `Cc1cccc(CO[C@@H]2CC[C@H]3[C@H]2OCCN3Cc2cc(C)on2)n1`, the cytotoxicity at 10 µM was -3.59%.

Regarding `CN(C)C(=O)COCc1cncc2c1CCN(Cc1ccccc1)C2`, the cytotoxicity at 10 µM was -4.24%.

As to `O=C(NCc1cncc2c1CCN(CC1CCOC1)C2)c1ccco1` (stereo unspecified), the cytotoxicity at 10 µM is -9.55%.

With `c1coc(CN2Cc3ccnn3CC(COCC3CC3)C2)c1` (stereo unspecified), the cytotoxicity at 10 µM is -153%.

On to `CC(=O)N1CCCC2(CN(Cc3ccc(C)s3)CCO2)C1` (stereo unspecified), for which the cytotoxicity at 10 µM worked out at 0.102%.

Consider `O=C(N[C@@H]1CN(C2CCCC2)C[C@@H]2CCCO[C@@H]21)c1cnccn1`, for which the cytotoxicity at 10 µM is -1.58%.

Regarding `CN(Cc1ccco1)C[C@H]1OC[C@@H]2CCN(Cc3ccncc3)C[C@@H]21`, the cytotoxicity at 10 µM is -1.62%.

Regarding `CNC(=O)[C@@H]1CCO[C@@H]2CCN(C3CCOCC3)C[C@@H]21`, the cytotoxicity at 10 µM was 6.67%.

Regarding `CCN1C(=O)CCC12CCC(NC(=O)c1cc(C)on1)CC2` (stereo unspecified), the cytotoxicity at 10 µM was -0.0663%.

For the compound `CN1CCc2c(sc3c2C(=O)NC(C=Cc2ccccc2)N3)C1` (stereo unspecified), the cytotoxicity at 10 µM came out at 6.33%.
